# Published values collected from several papers.
# Compare with care: the assays were run in different laboratories.
# Effect on: cell growth or viability
SMILES,cell line,assay,conditions,measurement,value
C=CC(=O)NC1CCN(c2ncc3ncnc(Nc4ccc(Oc5ccc6c(c5)ncn6C)c(C)c4)c3n2)CC1,GP2d,,,EC50,12300 nM
C=C(F)C(=O)N1CCN(c2nc(OC[C@@H]3CCCN3C)nc3c2CCN(c2cccc4cccc(Cl)c24)C3)C[C@@H]1CC#N,SW480,ATP luminescence,3D culture,IC50,> 1000 nM
COc1cc2c3c(n(CCCNC(C)C)c(=O)c2cc1OC)-c1nc2c(cc1C3=O)OCO2,Kasumi 1,MTS,72 h,IC50,432 nM
CC1(C)CCC(CN2CCN(c3ccc(C(=O)NS(=O)(=O)c4ccc(NCC5CCOCC5)c([N+](=O)[O-])c4)c(Oc4cnc5[nH]ccc5c4)c3)CC2)=C(c2ccc(Cl)cc2)C1,Toledo,ATP luminescence,48 h,IC50,71 nM
Nc1cccc2c1C(=O)N(C1CCC(=O)NC1=O)C2=O (stereo not drawn),MM1.S,XTT,,IC50,~300 nM
COc1cc2c3c(n(CCCNCCO)c(=O)c2cc1OC)-c1nc2c(cc1C3=O)OCO2,Kasumi 1,MTS,72 h,IC50,530 nM
CC1(CN)CCN(c2cnc3c(Sc4ccncc4Cl)n[nH]c3n2)CC1,HGC-27,CCK-8,96 h,IC50,4830 nM
CC(C)c1ccccc1[C@@H]1CCCN1C1CC2(CCN(c3ccc(C(=O)NS(=O)(=O)c4ccc(NC[C@H]5CC[C@](C)(O)CC5)c([N+](=O)[O-])c4)c(Oc4cnc5[nH]ccc5c4)c3)CC2)C1,Toledo,ATP luminescence,48 h,IC50,4.6 nM
Cc1cccc(-c2[nH]c(CNc3ccccc3F)nc2-c2ccc3ncnn3c2)n1,MM1.S,XTT,,IC50,~1500 nM
Cc1noc2c1-c1ccccc1C(c1ccc(Cl)cc1)=N[C@H]2CC(N)=O,Kasumi 1,ATP luminescence,72 h,IC50,263 nM
C=CC(=O)N1CCN(c2nc(=O)n(-c3c(C)ccnc3C(C)C)c3nc(-c4c(O)cccc4F)c(F)cc23)[C@@H](C)C1,SW480,ATP luminescence,,IC50,> 10000 nM
O=C(NO)c1ccc(CNc2nc3cccc(-c4ccc5c(c4)OCO5)n3n2)cc1,A498,SRB,,GI50,510 nM
